High-throughput results as filed in PubChem.
697 NFkB inh – inhibitors of the PMA/ionomycin-induced NF-kB reporter in 697 B cells; 697 B-cell NF-kB luciferase reporter, 16 h; inhibition, % at 4 µM; actives 0.33% (n = 330,000); in the data active = inhibition above about 35%
Jurkat NFkB inh – inhibitors of the PMA/ionomycin-induced NF-kB reporter in Jurkat cells | AID 435003 | PMA/ionomycin-induced NF-kB luciferase reporter, luminescence | actives 0.53% (n = 330,000) | inhibition, % at 4 µM; in the data active = inhibition above about 50%
NR2E3 ag-1 – NR2E3 (human) agonism; GST-NR2E3/biotin-RetCOR TR-FRET, 1536-well; AID 2300; actives 0.12% (n = 320,000); inhibition of corepressor binding, % at 4.78 µM;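 active = percent inhibition above the cutoff of mean plus 3 SD of all tested compounds, set per screening campaign, cut at about 20% in these data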;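 note: 0% = DMSO wells and 100% = biotin wells as full block of FRET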
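System: GST-NR2E3 and biotin-RetCOR proteins; probe or stimulus: 7 nM biotin-RetCOR; doses: compound at 4.8 µM, single dose; schedule: Compound–protein incubation for 5 h at 4 °C; detection: time-resolved FRET; read-out: percent inhibition; controls: biotin wells as high control, 0.6% DMSO wells as low control; format: 1536-well plates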
GalR3 antag – blocks the human galanin receptor 3; O60755; HEK293 GalR3-CNG cAMP membrane potential fluorescence; galR3 body fused to GalR1 C-terminus; actives 0.44% (n = 360,000); inhibition, % at 3 µM;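 active = inhibition above the screen-wide average plus 3 SD, cut at about 13% in these data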;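 note: forskolin and galanin both at EC90 stimulate the cells; cAMP rise reported by CNG channel membrane potential dye signal; 0% = forskolin plus galanin with DMSO and 100% = forskolin alone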
Target sequence (O60755 1-299 limits assumed): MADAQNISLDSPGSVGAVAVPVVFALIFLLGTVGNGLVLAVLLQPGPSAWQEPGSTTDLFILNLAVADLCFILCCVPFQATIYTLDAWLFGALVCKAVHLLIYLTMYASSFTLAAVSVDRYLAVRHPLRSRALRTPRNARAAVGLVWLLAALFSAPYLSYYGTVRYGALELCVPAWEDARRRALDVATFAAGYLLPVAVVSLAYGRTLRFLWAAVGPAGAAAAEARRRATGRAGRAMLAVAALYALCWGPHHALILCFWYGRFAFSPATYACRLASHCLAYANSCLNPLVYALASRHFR
NR2E3 ag-2 – activates human NR2E3 receptor; inhibition of corepressor binding, % at 3.98 µM; Q9Y5X4; CHO-S Gal4-NCOR/VP16-NR2E3 two-hybrid, luciferase; AID 602229; actives 0.35% (n = 360,000);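 active = inhibition above the mean of all tested compounds plus 3 SD, cut at about 70% in these data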;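 note: 0% = DMSO with NR2E3 transfected cells and 100% = cells lacking NR2E3 construct; higher means lower luciferase signal from less NR2E3 corepressor binding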
Gli-Sufu antag – antagonists of Gli-Sufu signaling | Sufu-KO-LIGHT fibroblasts, Gli luciferase reporter luminescence | inhibition, % at 5 µM | actives 0.74% (n = 340,000) | AID 588413;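 active = inhibition above about 55%, limit read from the data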;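 note: 0% = DMSO-treated cells and 100% = wells with medium but no cells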
Gli-Sufu confirm – confirmation of Gli-SUFU pathway antagonists. shares compounds with Gli-Sufu antag. Sufu-KO-LIGHT cells, Gli luciferase reporter, luminescence. inhibition, % at 5 µM. actives 40% (n = 2,500). AID 602428;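 active = mean inhibition at 5 µM reaching about 45%, limit read from the data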;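 note: plate controls were DMSO-treated cells for no effect and wells lacking cells for full effect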
SufuKO cytotox – cytotoxic in Gli-SUFU antagonist counter-screen; shares compounds with Gli-Sufu antag; Sufu-KO-LIGHT cells cytotoxicity, ATP luminescence; cytotoxicity, % at 5 µM; actives 32% (n = 2,500);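 active = mean cytotoxicity at 5 µM above about 25%, limit read from the data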;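 note: cells exposed to compound overnight for roughly 16 to 18 hours; plate controls were DMSO wells with cells for no effect and medium without cells for full effect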
Wnt3a cs – counter-screen for Gli-SUFU antagonists: Wnt3a reporter inhibition. shares compounds with Gli-Sufu antag. Wnt-LIGHT cells, Wnt3a-driven luciferase reporter, luminescence. inhibition, % at 6.25 µM. actives 20% (n = 2,500). AID 651995;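 active = mean inhibition above about 25%, limit read from the data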
The depositor's hits bear a star; · = no result given. Rows were chosen to be rich in hits. Some 1.8% of all compounds tested hit in one or more screens of this group.

SMILES | 697 NFkB inh | Jurkat NFkB inh | NR2E3 ag-1 | GalR3 antag | NR2E3 ag-2 | Gli-Sufu antag | Gli-Sufu confirm | SufuKO cytotox | Wnt3a cs
CCc1c(C)nc2cc(-c3ccc(OC)c(OC)c3)nn2c1NCC1CC1 | -57 | -44 | -1 | 2 | -19 | 74* | 74* | 27* | 35*
CCCCc1c(-c2ccccc2OC)ncn1Cc1cccc(OC)c1 | · | · | · | -10 | · | · | · | · | ·
C[N+]1=C(/C=C/Nc2ccccc2Cl)C(C)(C)c2ccccc21 | -27 | 13 | 2 | -9 | -9 | 56* | 52* | 39* | -8
Cc1c(C(=O)N2CCN(Cc3ccccc3)CC2)oc2c1C(=O)CC(C)(C)C2 | -9 | -6 | 4 | 3 | -3 | 52 | 15 | 13 | -44
Cc1cc(C([O-])=C(C(=S)Nc2ccc(F)cc2)[n+]2ccccc2)c(C)n1-c1ccc(F)cc1 | · | · | · | -6 | -33 | 5 | · | · | ·
Cc1ccc(NC(=O)c2cc(C)n(-c3cccc(C)c3)c2C)cc1 | -124 | -82 | -1 | 2 | 18 | 77* | 86* | 67* | 89*
N#Cc1c(/N=C/c2ccc(Br)s2)sc2c1CCC2 | · | · | · | -3 | -9 | 18 | · | · | ·
COCCCNC(=O)c1cc(-c2cccnc2)nc2ccc(S(=O)(=O)N3CCCCCC3)cc12 | -13 | -1 | -4 | 1 | -19 | 5 | · | · | ·
COc1cc(Nc2cc(C)n(-c3cc(OC)cc(OC)c3)c(=O)c2)cc(OC)c1 | · | · | · | -6 | · | · | · | · | ·
COc1ccc(Cn2c(C3CC3)nc3ccc(NC(=O)c4cccnc4)cc3c2=O)cc1 | -88 | -2 | -1 | · | -114 | -23 | · | · | ·
O=C(Nc1ccccc1)c1sc(Cl)nc1-c1ccccc1 | 5 | 11 | 3 | -9 | -2 | 5 | · | · | ·
COc1ccc(Nc2nc(-c3c(C)nc4ncccn34)cs2)cc1 | · | · | · | 9 | 12 | 71* | 75* | 66* | -70
CCOC(=O)C1(CCOc2ccccc2)CCN(Cc2cccc(F)c2)CC1 | -20 | -1 | 0 | -4 | -8 | 60* | 27 | 26* | -31
CSCCC(NS(=O)(=O)c1ccc(C)cc1C)C(=O)Nc1cccnc1 (stereo not drawn) | 3 | -9 | · | -2 | -14 | -7 | · | · | ·
CN1CCN(C(=O)CCNC(=O)Cn2ccc3ccccc3c2=O)CC1 | -3 | -3 | 1 | -4 | -11 | 99* | 10 | 2 | -9
NC(=O)c1ncn([C@@H]2O[C@H](C(=O)N3CCN(Cc4ccccn4)CC3)[C@@H](O)[C@H]2O)n1 | · | · | · | -7 | · | · | · | · | ·
CCN(CC)S(=O)(=O)c1ccc(C)c(NC(=S)N2CCN(C/C=C/c3ccccc3)CC2)c1 | -18 | 29 | 0 | 0 | 21 | 66* | 39 | 31* | -8
COc1ccc(-c2nc(CCl)cs2)cc1OC | -7 | -24 | 0 | -3 | -9 | 60* | 10 | 16 | -15
CCNc1nc(OC)nc(N(OC)S(=O)(=O)c2ccc(C)cc2)n1 | -22 | -8 | -2 | -7 | 13 | 53 | 24 | 5 | -22
CC(C)[C@@H](C)/C=C/[C@@H](C)[C@H]1CC[C@@H]2[C@]1(C)CCC1[C@]23C=C[C@]2(C[C@@H](O)CC[C@]12C)N(c1ccc(Br)cn1)O3 (stereo partly drawn) | · | · | · | -6 | · | · | · | · | ·
Oc1c(CNc2ccccc2)cc(COCc2ccccc2)c2cccnc12 | -29 | 10 | · | -9 | -50 | 3 | · | · | ·
COCc1[nH]nc2c1C(c1cccc(C(F)(F)F)c1)NC2=O (stereo not drawn) | · | · | · | -5 | · | · | · | · | ·
NC(=S)n1[nH]c(-c2ccc([N+](=O)[O-])cc2)c(N=Nc2ccccc2[N+](=O)[O-])c1=O | · | · | · | -5 | -35 | 2 | · | · | ·
